Measurements: ChEMBL document CHEMBL4033643, “Synthesis and in vitro antitumour activity of crassalactone D, its stereoisomers and novel cinnamic ester derivatives” (Eur J Med Chem, 2017)
The source made the active and inactive calls. No cut-off for these calls is given here.

Legend:
K562 [1] = assay: Cell cycle arrest in human K562 cells assessed as total cell levels at M4 phase at IC50 after 72 hrs by propidium iodide staining based flow cytometry (reference value: 0.50%); assay type: functional
K562 [2] = assay: Potency index, ratio of doxorubicin IC50 to compound IC50 for human K562 cells; assay type: functional
K562 [3] = assay: Cell cycle arrest in human K562 cells assessed as total cell levels at G0/G1 phase at IC50 after 72 hrs by propidium iodide staining based flow cytometry (reference value: 39.97%); assay type: functional
K562 [4] = assay: Cell cycle arrest in human K562 cells assessed as accumulation at G0/G1 phase at IC50 after 72 hrs by propidium iodide staining based flow cytometry (reference value: 38.48%); assay type: functional
K562 [5] = assay: Cytotoxicity against human K562 cells assessed as reduction in cell viability after 72 hrs by MTT assay; assay type: functional, cell-based; settings: K562, 72 h
K562 [6] = assay: Induction of apoptosis in human K562 cells assessed as specific apoptosis by Annexin V-FITC/propidium iodide staining based flow cytometry; assay type: functional; design: concentration or dose not given beside the values
K562 [7] = assay: Induction of apoptosis in human K562 cells assessed as increase in caspase 3 expression level by Western blot analysis; assay type: functional, cell-based
Procedure, shortened: (§1)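 Western blot of treated K562 cells for Bcl-2, Bax, activated caspase 3 and cleaved PARP (85 kDa fragment). Blots developed by ECL, with band expression quantified by densitometry against an untreated control sample.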

K562 [8] = assay: Cell cycle arrest in human K562 cells assessed as total cell levels at G2/M phase at IC50 after 72 hrs by propidium iodide staining based flow cytometry (reference value: 14.31%); assay type: functional
K562 [9] = assay: Cell cycle arrest in human K562 cells assessed as accumulation at sub G1 phase at IC50 after 72 hrs by propidium iodide staining based flow cytometry (reference value: 1.48%); assay type: functional
K562 [10] = assay: Induction of apoptosis in human K562 cells assessed as decrease in Bcl-2 expression level by Western blot analysis; assay type: functional, cell-based; procedure, shortened: as §1
Jurkat = assay: Cytotoxicity against human Jurkat cells assessed as reduction in cell viability after 72 hrs by MTT assay; assay type: functional, cell-based
K562 [11] = assay: Induction of apoptosis in human K562 cells assessed as gated late apoptotic cells by Annexin V-FITC/propidium iodide staining based flow cytometry (reference value: 0.88%); assay type: functional
K562 [12] = assay: Cell cycle arrest in human K562 cells assessed as total cell levels at S phase at IC50 after 72 hrs by propidium iodide staining based flow cytometry (reference value: 36.49%); assay type: functional
A549 = assay: Cytotoxicity against human A549 cells assessed as reduction in cell viability after 72 hrs by MTT assay; assay type: functional, cell-based; settings: A549, 72 h
MDA-MB-231 = assay: Cytotoxicity against human MDA-MB-231 cells assessed as reduction in cell viability after 72 hrs by MTT assay; assay type: functional, cell-based; settings: MDA-MB-231, 72 h
K562 [13] = assay: Cell cycle arrest in human K562 cells assessed as accumulation at G2/M phase at IC50 after 72 hrs by propidium iodide staining based flow cytometry (reference value: 19.01%); assay type: functional
HeLa = assay: Cytotoxicity against human HeLa cells assessed as reduction in cell viability after 72 hrs by MTT assay; assay type: functional, cell-based
K562 [14] = assay: Induction of apoptosis in human K562 cells assessed as increase in Bax expression level by Western blot analysis; assay type: functional, cell-based; procedure, shortened: as §1
K562 [15] = assay: Induction of apoptosis in human K562 cells assessed as increase in cleaved PARP expression level by Western blot analysis; assay type: functional, cell-based; procedure, shortened: as §1
K562 [16] = assay: Induction of apoptosis in human K562 cells assessed as gated necrotic cells by Annexin V-FITC/propidium iodide staining based flow cytometry (reference value: 0.24%); assay type: functional
MCF7 = assay: Cytotoxicity against human MCF7 cells assessed as reduction in cell viability after 72 hrs by MTT assay; assay type: functional, cell-based; settings: MCF7, 72 h
K562 [17] = assay: Induction of apoptosis in human K562 cells assessed as total viable cells by Annexin V-FITC/propidium iodide staining based flow cytometry (reference value: 92.45%); assay type: functional
K562 [18] = assay: Induction of apoptosis in human K562 cells assessed as specific necrosis by Annexin V-FITC/propidium iodide staining based flow cytometry; assay type: functional; design: concentration or dose not given beside the values
K562 [19] = assay: Induction of apoptosis in human K562 cells assessed as total late apoptotic cells by Annexin V-FITC/propidium iodide staining based flow cytometry (reference value: 0.77%); assay type: functional
HL-60 = assay: Cytotoxicity against human HL60 cells assessed as reduction in cell viability after 72 hrs by MTT assay; assay type: functional, cell-based; settings: HL-60, 72 h
MRC5 = assay: Cytotoxicity against human MRC5 cells assessed as reduction in cell viability after 72 hrs by MTT assay; assay type: cell-based; settings: MRC5, 72 h
K562 [20] = assay: Induction of apoptosis in human K562 cells assessed as total early apoptotic cells by Annexin V-FITC/propidium iodide staining based flow cytometry (reference value: 3.07%); assay type: functional
K562 [21] = assay: Induction of apoptosis in human K562 cells assessed as gated early apoptotic cells by Annexin V-FITC/propidium iodide staining based flow cytometry (reference value: 3.18%); assay type: functional
K562 [22] = assay: Induction of apoptosis in human K562 cells assessed as total necrotic cells by Annexin V-FITC/propidium iodide staining based flow cytometry (reference value: 0.23%); assay type: functional
K562 [23] = assay: Induction of apoptosis in human K562 cells assessed as gated viable cells by Annexin V-FITC/propidium iodide staining based flow cytometry (reference value: 95.78%); assay type: functional
Raji = assay: Cytotoxicity against human Raji cells assessed as reduction in cell viability after 72 hrs by MTT assay; assay type: functional, cell-based
K562 [24] = assay: Cell cycle arrest in human K562 cells assessed as accumulation at S phase at IC50 after 72 hrs by propidium iodide staining based flow cytometry (reference value: 41.03%); assay type: functional

Structure (SMILES)	Activity (K562 [1])	Activity (K562 [3])	Activity (K562 [4])	IC50 (K562 [5])	Activity (K562 [6])	Activity (K562 [7])	Activity (K562 [8])	Activity (K562 [9])	Activity (K562 [10])	IC50 (Jurkat)	Activity (K562 [11])	Activity (K562 [12])	IC50 (A549)	IC50 (MDA-MB-231)	Activity (K562 [13])	IC50 (HeLa)	Activity (K562 [14])	Activity (K562 [15])	Activity (K562 [16])	IC50 (MCF7)	other results
O=C1C=C[C@]2(C[C@H](O)[C@@H](c3ccccc3)O2)O1	1.26%	25.97%	32.52%	0.12 µM	22.6%	Active	5.47%	1.6%	Active	0.21 µM	16.8%	47.93%	29 µM	1.89 µM	6.86%	0.34 µM	inactive	Active	5.02%	11.6 µM	Ratio IC50 (K562 [2]): 2; Activity (K562 [17]): 16.71%; Activity (K562 [18]): 1.08%; Activity (K562 [19]): 4.05%; IC50 (HL-60): 1.06 µM; IC50 (MRC5): > 100 µM; Activity (K562 [20]): 2.14%; Activity (K562 [21]): 8.88%; Activity (K562 [22]): 1.21%; Activity (K562 [23]): 69.31%; IC50 (Raji): 2.34 µM; Activity (K562 [24]): 59.02%
O=C1C=C[C@@]2(C[C@H](OC(=O)/C=C/c3ccc(F)cc3)[C@H](c3ccccc3)O2)O1	3.69%	34.22%	37.01%	5.36 µM	18.71%	Active	26.5%	3.99%	Active	4.63 µM	1.51%	28.54%	1.17 µM	7.54 µM	28.66%	8.45 µM	inactive	Active	2.81%	2.31 µM	Activity (K562 [17]): 70.05%; Activity (K562 [18]): 1.22%; Activity (K562 [19]): 0.75%; IC50 (HL-60): 1.02 µM; IC50 (MRC5): > 100 µM; Activity (K562 [20]): 10%; Activity (K562 [21]): 20.44%; Activity (K562 [22]): 1.57%; Activity (K562 [23]): 75.24%; IC50 (Raji): 5.37 µM; Activity (K562 [24]): 30.34%
